From PubChem BioAssay
This is one part of a sample in which hits are shown more often than they occur.
V-ATPase pH – regulators of yeast V-ATPase proton pumping, primary screen, pHLuorin cytosolic pH fluorescence | S. cerevisiae | actives 0.37% (n = 350,000) | response, % at 10 µM; in the data active = response mostly above about 7.3%, no sharp cut-off; inactive = mostly below about 5.4%; note: actives read high
CHOP inh – inhibitors of CHOP promoter induction, primary screen, cell-based, unfolded protein response, luciferase reporter; inhibition, % at 10 µM; CHO-K1 CHOP-promoter luciferase, tunicamycin-induced, 15-18 h; actives 3.8% (n = 220,000);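 active = compounds that reduced the stress-induced luciferase reporter signal by more than about 70% of percent inhibition, limit read from the data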
XBP1 UPR activ – activators of adaptive XBP1 UPR arm, primary screen, cell-based, CHO-XBP1 luciferase reporter, luminescence, uHTS. IRE1-XBP1 UPR activation; percent of tunicamycin response, DMSO as zero. activation, % at 20 µM. actives 0.33% (n = 330,000);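 active = versus positive control, 20 µM dose yields 30% or more activation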
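Signal: luciferase luminescence; Assay system: CHO-XBP1 luciferase reporter cells; Amount: one thousand reporter cells per well; Dosing: 20 µM single concentration, DMSO 1%; Benchmarks: high control tunicamycin 10 µg/mL final, low control DMSO vehicle only; Schedule: 6 h compound exposure at 37 °C, 5% CO2; Evaluation: percent activation relative to tunicamycin reference.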
CHOP UPR activ – activators of apoptotic CHOP UPR arm, primary screen, cell-based, CHO-CHOP luciferase reporter, luminescence, uHTS. AID 449763, 2010. activation, % at 10 µM. UPR activation; percent of tunicamycin response over DMSO baseline. actives 0.34% (n = 330,000);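 active = at 10 µM dose, activation of 40% or more, normalized to positive control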
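System: CHO CHOP reporter cells. Amount: 500 cells per well. Buffer or medium: F12 medium, 10% FBS. Compound dosing: one dose, 10 µM in 0.5% DMSO. Incubation: 6 h compound exposure at 37 °C after overnight seeding. Technique: Steady-Glo luciferase luminescence. Benchmarks: tunicamycin and DMSO controls.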
Tb MetRS inh – T. brucei MetRS inhibitors, primary screen, biochemical, luminescence; actives 0.4% (n = 360,000); AID 624268, 2012; inhibition, % at 11.9 µM; purified T. brucei MetRS, ATP depletion, Kinase-Glo luminescence;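 active = inhibition above a per-plate cutoff of the control wells' mean inhibition plus 3 SD, cut at about 5.5% in these data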
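Assay system: T. brucei methionyl-tRNA synthetase, purified | Medium: HEPES buffer with MgCl2, KCl, DTT, spermine, BSA, pyrophosphatase | Compound: 11.9 µM single point | Incubation: 15 min enzyme-compound preincubation, 2 h reaction, 10 min detection, 25 °C | Measured by: Kinase-Glo luciferase luminescence reporting remaining unconsumed ATP | Measure: % inhibition normalized to control-well medians | Replication: Singlicate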
Each line names hits and unclear results; the compound was inactive in the other large screens.

CCC(C)(C)NC(=O)c1cc(S(=O)(=O)N2CCCCC2)ccc1N1CCOCC1	none
CC(C)C(NC(=O)COc1ccc2ccccc2c1)C(=O)N/N=C/C=C/c1ccccc1 (stereo not drawn)	CHOP inh 85.9
O=[N+]([O-])c1cccc(/C=N/n2c(C3CCCCC3)n[nH]c2=S)c1	CHOP inh 82
Cc1ccc(Nc2nc(N)c([N+](=O)[O-])c(N3CCOCC3)n2)cc1C	none
NC(=O)c1nc(C2CCCCC2)nc2c1[nH]c(=O)n2-c1ccc(F)cc1	CHOP inh 88.7
CCCCOC(=O)NC(NCC(O)c1ccccc1)(C(F)(F)F)C(F)(F)F (stereo not drawn)	CHOP inh 81
CC(C)N1C(=O)c2ccccc2NC(=O)C1C(=O)NC1CC1 (stereo not drawn)	none (no result: V-ATPase pH, CHOP inh, XBP1 UPR activ, CHOP UPR activ)
O=S(=O)(c1cccc2nonc12)N1CCN(c2ccccc2F)CC1	none
Cc1cccc(OCCNC(=O)CCNS(=O)(=O)c2ccc3ccccc3c2)c1	none (no result: CHOP inh)
CC/C(=N\NC(=O)c1ccc2c(c1)OCO2)C12CC3CC(CC(C3)C1)C2	CHOP inh 77
Cc1cc(=O)n(CCO)c(O)c1C#N	none
Cc1ccc(-n2[nH]c(C)c(C=Nc3ccc(Br)cn3)c2=O)cc1	CHOP inh 80
O=C(CS(=O)(=O)c1ccccc1)Nc1ccc(Cl)cn1	none (no result: CHOP inh)
O=C(NCC1CCCO1)c1ccc2c(c1)S(=O)(=O)c1ccccc1C2=O (stereo not drawn)	none (no result: CHOP inh)
CCCCOC1(c2ccccc2)OC(=O)c2ccccc21 (stereo not drawn)	CHOP inh 81
O=c1c(Cc2ccc(F)cc2)c(O)ccn1Cc1ccc(Cl)cc1Cl	CHOP inh 82.9
O=C(O)c1ccc(NC2=C(Cl)C(=O)c3ccccc3C2=O)cc1	none
COc1ccccc1OCC(=O)/C=C1/N(C)c2ccccc2C1(C)C	none
Cc1ccc(C)c(NC(=O)NNC(=O)c2cc3occc3[nH]2)c1	none (no result: CHOP inh)
C=CCc1cc(C=O)cc(OCC)c1OCc1ccc(Cl)cc1	CHOP inh 71
O=[N+]([O-])c1nn(-c2ccc3c(c2)OCCO3)n(O)c1=NC1CCCCCC1	CHOP inh 77
CCOc1ccc(-c2n[nH]c(C)c2Oc2ccccc2OC)c(O)c1	none
COc1ccc(C(=O)NNC2CC(=O)N(Cc3ccc(Cl)cc3)C2=O)cc1OC (stereo not drawn)	none
Cc1ccc(C(=O)NC(=S)NCC2CCCO2)cc1[N+](=O)[O-] (stereo not drawn)	none
O=c1c(Br)c(N2CCCC2)cnn1-c1ccccc1	none
O=C(COc1cccc(NC(=O)c2ccco2)c1)c1ccc(F)cc1	V-ATPase pH 19
CCNC(=S)N(Cc1ccc(OC)cc1)C1CC(=O)N(c2ccc(OCC)cc2)C1=O (stereo not drawn)	CHOP inh 73
COc1ccc(C=NNC(=S)NC23CC4CC(CC(C4)C2)C3)cc1OC	none (no result: CHOP inh, XBP1 UPR activ, CHOP UPR activ)
O=C(CCCN1C(=O)/C(=C/c2ccccc2Cl)SC1=S)Nc1ccccn1	CHOP inh 91
S=c1[nH]nc(C2CCCCC2)n1/N=C/c1ccc(Br)s1	CHOP inh 95
CCOC(=O)NC(NCC(O)c1ccccc1)(C(F)(F)F)C(F)(F)F (stereo not drawn)	none
CC(C)(C)c1ccc(C(=O)Nc2ccc(NC(=O)c3ccco3)cc2)cc1	CHOP inh 73
CCOc1ncccc1C(=O)OCC(=O)c1c(N)n(C)c(=O)n(C)c1=O	CHOP inh 86
Cc1ccc2c(c1)cc(CN(Cc1cccnc1)C(=O)NCc1ccccc1)c1nnnn12	none
N#CCC(=O)Nc1ccc(C(=O)Nc2cccc(S(=O)(=O)N3CCCC3)c2)cc1	none (no result: CHOP inh, XBP1 UPR activ, CHOP UPR activ)
CC1(C)Cc2c(c(N3CCOCC3)nc3sc4c(N5CCOCC5)nnnc4c23)CS1	XBP1 UPR activ 58.5 (no result: V-ATPase pH, Tb MetRS inh)
CCOc1cc(/C=N/NC(=O)COc2ccccc2C)ccc1OC(=O)c1cccs1	CHOP inh 76
Cc1ccc(NC(=O)Cc2ccc3c(c2)CCCC3)cc1C	CHOP inh 72
